Records with an inconclusive call do not appear.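 The calls were made as follows, unless noted: active = RAM network inhibition above 8.4% in each of two replicates, 3 SD over the compound average; inconclusive = above 8.4% inhibition in only one replicate; inactive = 8.4% inhibition or less in each replicate.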
Columns and labels:
[1] = OD615 S. cerevisiae growth inhibition, permissive medium, pilot counter-assay, permissive growth control for S. cerevisiae lifespan shortening project (AID 705;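 active = growth inhibition above 25% in both replicates, a cutoff set 3 SD above the mean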); conditions: OD615, 24 h, at 10 µM, stronger effect = higher value
Method in brief: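 System: S. cerevisiae with engineered DeaD lifespan system. Medium: SC raffinose/galactose permissive medium. Doses: single compound dose of 10 µM, 0.25% DMSO final. Schedule: 24 h exposure, 30 °C. Measured by: OD615 turbidity read. Read-out: growth inhibition.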

[2] = Restrictive medium S. cerevisiae growth inhibition, OD615, pilot screen of yeast lifespan reduction project, restrictive growth control (AID 706;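 active = growth inhibition above a set limit, 3 SD over mean compound inhibition, in both replicates, cut at about 43% in these data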;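 also: modified DeaD lifespan yeast strain shifted to restrictive glucose medium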); conditions: OD615, 48 h, at 10 µM, stronger effect = higher value
Method in brief: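 Assay system – genetically modified Saccharomyces cerevisiae, DeaD replicative lifespan assay strain · Medium – CSMM-D glucose medium · Doses – 10 µM compound, 0.25% DMSO · Times – 4 h pre-incubation, 48 h exposure at 30 °C · Signal – optical density at 615 nm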

[3] = viability gain of MRP-1-high H69AR cells under doxorubicin, pilot screen, MRP-1 activator project, CellTiter-Glo, duplicate (AID 807;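 active = viability increase at or above a cutoff of the median across tested compounds plus 3 SD, cut at about 8.5% in these data, passing the limit was not always enough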;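 also: compound pretreatment 18-22 h then 72 h combined with doxorubicin; 0% = doxorubicin alone and 100% = vehicle without doxorubicin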); conditions: H69AR viability with doxorubicin, CellTiter-Glo luminescence; at 10 µM; stronger effect = higher value
[4] = growth suppression of beta-catenin knockout HCT116, pilot screen, human colon tumor cells (AID 823;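 active = cell viability at or below a set limit in both duplicate runs, the limit being the all-compound median minus 4 SD, cut at about 23% in these data, passing the limit was not always enough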;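 also: 0% = wells killed by 20 µM Hyamine and 100% = untreated DMSO cell wells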); conditions: CellTiter-Glo, 60 h, at 10 µM, stronger effect = lower value
[5] = growth suppression of PTEN-deleted HCT116, pilot screen, cell-based, HCT116 clonal line, CellTiter-Glo (AID 824;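 active = viability at or below 27.92% in each of two runs, the all-compound median minus 4 SD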;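 also: 0% = 20 µM Hyamine control and 100% = vehicle cell control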); conditions: 60 h, at 10 µM, stronger effect = lower value
[6] = inhibitors of the yeast RAM network, pilot screen, dse1pr::URA3 reporter, 5-FOA selection (AID 869;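 active = inhibition over a set limit, the all-compound mean plus 3 SD, in both replicate runs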;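 also: 0% = DMSO wells with no growth and 100% = 10 µM 1-NA-PP1 with full growth; RAM network block rescues cells from 5-FOA so hits raise OD615 growth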); conditions: S. cerevisiae dse1pr::URA3 5-FOA growth, OD615, 2 d; at 10 µM; stronger effect = higher value; strain carries analog-sensitive mutant Cbk1 kinase
[7] = RAM signaling pathway blockade in yeast – S. cerevisiae, Pdr1DBD-CYC8 efflux-inhibited sensitized strain, primary screen (AID 1298);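 also: 0% = DMSO untreated cells without growth and 100% = 10 µM 1-NA-PP1 full growth; higher means more yeast growth rescued from 5-FOA killing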; conditions: S. cerevisiae cbk1-as DSE1-URA3 strain, 5-FOA growth OD615, 2 d; at 50 µM; stronger effect = higher value

C=CCSc1nnc(-c2cc(Br)ccc2N)c(=O)[nH]1
inactive: growth inhibition [1] -14.6% | growth inhibition [2] -18% | viability increase [3] 0.99% | viability [4] 102% | viability [5] 96.5% | inhibition [6] 0.7% | RAM network inhibition [7] 2.42%

N#CC1=C(N)OC2=C(C(=O)CCC2)C1c1ccsc1 (stereo not drawn)
inactive: growth inhibition [1] -7.86% | growth inhibition [2] -3.94% | viability increase [3] -1.81% | viability [4] 93.2% | viability [5] 103% | inhibition [6] 1.52% | RAM network inhibition [7] 4.01%

O=C(C1CC(c2ccc(F)cc2)=NO1)N1CCN(c2ccccc2)CC1 (stereo not drawn)
inactive: growth inhibition [1] 1.07% | growth inhibition [2] -3.47% | viability increase [3] -0.13% | viability [4] 99.1% | viability [5] 95.6% | inhibition [6] 1.23% | RAM network inhibition [7] 3.67%

CN(C)c1nc(Oc2ccc(C(=O)OCC(=O)Nc3ccccc3)cc2)nc(N(C)C)n1
inactive: growth inhibition [1] 5.09% | growth inhibition [2] 5.01% | viability increase [3] -3.31% | viability [4] 95.6% | viability [5] 94.3% | inhibition [6] 2.15% | RAM network inhibition [7] 1.24%

O=C(CN(C1CCCCC1)S(=O)(=O)c1ccc(Cl)cc1)NCc1ccncc1
inactive: growth inhibition [1] -6.84% | growth inhibition [2] 3.38% | viability increase [3] -2.2% | viability [4] 79.8% | viability [5] 79.4% | inhibition [6] 1.56% | RAM network inhibition [7] 3.63%

CC1COC2C(O1)N(S(C)(=O)=O)CCN2S(C)(=O)=O (stereo not drawn)
inactive: growth inhibition [1] -7.71% | growth inhibition [2] -12.4% | viability increase [3] 0.34% | viability [4] 99.3% | viability [5] 101% | inhibition [6] 0.68% | RAM network inhibition [7] 2.6%

O=C(NCCOC(=O)c1ccc(C(=O)OCCNC(=O)c2ccccc2)o1)c1ccccc1
inactive: growth inhibition [1] 4.22% | growth inhibition [2] 13.6% | viability increase [3] 0.02% | viability [4] 100% | viability [5] 103% | inhibition [6] 1.25% | RAM network inhibition [7] 6.33%

Cc1onc(-c2ccccc2)c1C(=O)Nc1nnc(N2CCCCCC2)s1
inactive: growth inhibition [1] -15.2% | growth inhibition [2] -12% | viability increase [3] 2% | viability [4] 101% | viability [5] 87.5% | inhibition [6] 1.23% | RAM network inhibition [7] 3.72%

O=C(CC12CC3CC(CC(C3)C1)C2)N1CCOCC1
inactive: growth inhibition [1] 6.71% | growth inhibition [2] 1.68% | viability increase [3] -0.17% | viability [4] 102% | viability [5] 102% | inhibition [6] 1.39% | RAM network inhibition [7] 7.72%

COc1cccc(C2c3c(oc4ccccc4c3=O)C(=O)N2CCCN2CCOCC2)c1 (stereo not drawn)
inactive: growth inhibition [1] -10.5% | growth inhibition [2] -5.13% | viability increase [3] -3.16% | viability [4] 95.1% | viability [5] 93.1% | inhibition [6] 1.13% | RAM network inhibition [7] 2.84%

Cc1cc(Nc2ccc(Br)cc2)n2nc(C)nc2n1
inactive: growth inhibition [1] -14% | growth inhibition [2] -2.33% | viability increase [3] -2.63% | viability [4] 96.2% | viability [5] 88.3% | inhibition [6] 2.85% | RAM network inhibition [7] 4.46%

COc1ccc(NC(=O)Cc2nc3ccccc3[nH]2)cc1
inactive: growth inhibition [1] 0.43% | growth inhibition [2] 6.96% | viability increase [3] -1.06% | viability [4] 58.9% | viability [5] 92.5% | inhibition [6] 0.695% | RAM network inhibition [7] -1.49%

CCCCn1c(CN2CCOCC2)nc2c1c(=O)n(C)c(=O)n2C
inactive: growth inhibition [1] -1.51% | growth inhibition [2] -7.03% | viability increase [3] -1.72% | viability [4] 93.8% | viability [5] 89.6% | inhibition [6] 0.375% | RAM network inhibition [7] 2.4%

O=C(Nc1sc2c(c1C(=O)O)CCCCC2)c1ccco1
inactive: growth inhibition [1] -3.7% | growth inhibition [2] -9.4% | viability increase [3] -1.32% | viability [4] 88.7% | viability [5] 78.5% | inhibition [6] -0.91% | RAM network inhibition [7] -1.46%

CCOc1ccccc1NC(=O)CSc1nnc(-c2ccco2)n1Cc1ccco1
inactive: growth inhibition [1] 3.23% | growth inhibition [2] 2.22% | viability increase [3] -2.48% | viability [4] 95.7% | viability [5] 88.2% | inhibition [6] -0.165% | RAM network inhibition [7] 3.85%

Cc1ccc(C(=O)N(Cc2nc(-c3ccc(C)cc3)no2)C(C)C)cc1
inactive: growth inhibition [1] -14.3% | growth inhibition [2] -18.5% | viability increase [3] 0.77% | viability [4] 100% | viability [5] 94.5% | inhibition [6] 1.33% | RAM network inhibition [7] 5.26%

COC(=O)c1sc(NC(=O)C2CCCCC2C(=O)O)c(C(=O)OC)c1C (stereo not drawn)
inactive: growth inhibition [1] -5.95% | growth inhibition [2] 0.13% | viability increase [3] -2.78% | viability [4] 104% | viability [5] 94.6% | inhibition [6] 2.49% | RAM network inhibition [7] 6.27%

Cc1cc(C)nc(NS(=O)(=O)c2ccc(NC(=O)CCCN3C(=O)c4ccccc4C3=O)cc2)n1
inactive: growth inhibition [1] -7.67% | growth inhibition [2] -0.225% | viability increase [3] -1% | viability [4] 99.6% | viability [5] 100% | inhibition [6] 0.735% | RAM network inhibition [7] 3.72%

O=C(NCc1cccs1)C1CCN(S(=O)(=O)c2cccc3cccnc23)CC1
inactive: growth inhibition [1] -3.73% | growth inhibition [2] -6.17% | viability increase [3] -0.65% | viability [4] 93% | viability [5] 90.7% | inhibition [6] -0.03% | RAM network inhibition [7] 1.45%

Cc1ccccc1NC(=O)NCCN1C(=O)C2C3C=CC(C3)C2C1=O (stereo not drawn)
inactive: growth inhibition [1] -7.87% | growth inhibition [2] 1.59% | viability increase [3] -2.01% | viability [4] 103% | viability [5] 102% | inhibition [6] 0.745% | RAM network inhibition [7] 1.46%

CC(C)c1cc(NC(=O)CSc2nnc(-c3ccccc3F)n2C)on1
inactive: growth inhibition [1] -6.68% | growth inhibition [2] 2.08% | viability increase [3] 0.77% | viability [4] 98% | viability [5] 101% | inhibition [6] 0.705% | RAM network inhibition [7] 3.69%

Cc1noc(C(=O)N2CC3(C)CC2CC(C)(C)C3)c1Cl (stereo not drawn)
inactive: growth inhibition [1] -13% | growth inhibition [2] -13.2% | viability increase [3] 0.45% | viability [4] 82.9% | viability [5] 83% | inhibition [6] -0.145% | RAM network inhibition [7] 5.28%

Cc1nc2ccccn2c1C(=O)NC1CCCCC1
inactive: growth inhibition [1] 4.45% | growth inhibition [2] 1.56% | viability increase [3] -1.3% | viability [4] 101% | viability [5] 103% | inhibition [6] 1.17% | RAM network inhibition [7] -0.77%

CCOC(=O)c1ccc(Nc2cc(C)nc3nc(C)nn23)cc1
inactive: growth inhibition [1] -5.61% | growth inhibition [2] 4.27% | viability increase [3] -4.45% | viability [4] 103% | viability [5] 103% | inhibition [6] 0.015% | RAM network inhibition [7] 1%
